According to ChEMBL document CHEMBL4311977, “Design and synthesis of parthenolide and 5-fluorouracil conjugates as potential anticancer agents against drug resistant hepatocellular carcinoma” (Eur J Med Chem, 2019):
Active and inactive are the calls of the source. No cut-off for these calls is given here.

Experiments:
Bel7402/5-FU [1] = experiment: Induction of apoptosis in human Bel7402/5-FU assessed as apoptotic cells at 0.5 uM incubated for 48 hrs by annexinV-FITC/propidium iodide staining based flow cytometry (reference value: 3.37 +/- 0.47 %)
Bel7402/5-FU [2] = experiment: Induction of apoptosis in human Bel7402/5-FU assessed as viable cells at 1 uM incubated for 48 hrs by annexinV-FITC/propidium iodide staining based flow cytometry (reference value: 96.9 to 97.1 %)
Bel7402/5-FU [3] = experiment: Induction of apoptosis in human Bel7402/5-FU assessed as viable cells at 2.5 uM incubated for 48 hrs by annexinV-FITC/propidium iodide staining based flow cytometry (reference value: 96.9 to 97.1 %)
Bel7402/5-FU [4] = experiment: Induction of apoptosis in human Bel7402/5-FU assessed as necrotic cells at 1 uM incubated for 48 hrs by annexinV-FITC/propidium iodide staining based flow cytometry (reference value: 0.024 to 0.157 %)
[5] = Therapeutic index, ratio of IC50 for mouse 3T3 cells to IC50 for human Bel7402 cells; format: toxicity; conditions: mouse 3T3 cells versus human Bel7402 cells, read-out: TI
Bel7402/5-FU [6] = experiment: Induction of apoptosis in human Bel7402/5-FU cells assessed as upregulation of Bax expression at 0.5 to 5 uM incubated for 24 hrs by Western blot analysis; format: functional, cell-based
In short: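 Bel-7402/5-FU cells were seeded at 5 × 10⁵ per well and left 12 h, then treated with four concentrations (0.5, 1, 2, 5) for 24 h. Cells were PBS-washed and lysed in RIPA on ice for 30 min, then denatured at 100 °C for 5 min. Lysates went through SDS-PAGE and PVDF transfer, 5% milk blocking for 1 h at room temperature, primary antibodies, and HRP secondary for 2 h at room temperature.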

Bel7402/5-FU [7] = experiment: Induction of apoptosis in human Bel7402/5-FU assessed as early apoptotic cells at 2.5 uM incubated for 48 hrs by annexinV-FITC/propidium iodide staining based flow cytometry (reference value: 20.1 to 20.3 %)
Bel7402/5-FU [8] = experiment: Potency index, ratio of parthenolide IC50 to compound IC50 for antiproliferative activity against human Bel7402/5-FU cells; format: functional
Bel7402/5-FU [9] = experiment: Induction of apoptosis in human Bel7402/5-FU cells assessed as increase in irregular nuclear morphology incubated for 48 hrs by DAPI staining based fluorescence microscopic analysis; format: functional, cell-based
In short: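 Bel-7402/5-FU cells were seeded at 5 × 10⁵ per well and left 12 h, then exposed at three concentrations (1, 2, 5) for 48 h. Cells were washed three times in PBS and stained with DAPI for 10 min at room temperature. Nuclear morphology was scored by fluorescence microscopy.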

C=C1C(=O)O[C@H]2[C@H]1CC/C(COC(=O)Cn1cc(F)c(=O)n(Cc3ccc(C(F)(F)F)cc3)c1=O)=C\CC[C@@]1(C)O[C@@H]21
Activity (Bel7402/5-FU [1]): 3.97% | viability at 1 µM (Bel7402/5-FU [2]): 94.3% | viability at 2.5 µM (Bel7402/5-FU [3]): 85.6% | Activity (Bel7402/5-FU [4]): 1.9% | selectivity ratio [5]: 2.3 | Activity (Bel7402/5-FU [6]): Active | Activity (Bel7402/5-FU [7]): 7.75% | Ratio IC50 (Bel7402/5-FU [8]): 5.8 | Activity (Bel7402/5-FU [9]): Dose-dependent effect
